Columns and labels:
[1] = system: mouse macrophage J774 cells; assay type: cell-based; conditions: 0.3 mg/mL peptide in human plasma, 2% apoB-depleted plasma, 4 h
How it was run: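 Mouse macrophage J774 cells were incubated 4 h with 2% apoB-depleted plasma samples. The plasma was human plasma pre-treated with peptide at 0.3 mg/mL (~270 μM cyclic peptide), with a concentration range for one peptide. Efflux was expressed relative to vehicle-treated plasma, set as 0% efflux. Samples were run in quadruplicate and reported as mean ± SD. Peptide alone as acceptor was also tested against vehicle.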

human plasma HDL = assay: Human plasma remodeling, Western blot for human apoA-I; assay type: biochemical; conditions: Western blot, 0.4, 0.2, 0.1 mg/mL
How it was run: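 Lipid-poor pre-beta HDL was then detected by Western blotting for human apoA-I. The positive control was a control peptide at 0.1 mg/mL, and the negative control was 10% sucrose.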

human plasma HDLs = assay: Pre-beta HDL ELISA after incubating human plasma with peptide; assay type: biochemical; conditions: ELISA screen
How it was run: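 Peptides were incubated with human plasma in vitro for 1 h. Pre-beta HDL was then quantified by ELISA and reported as the concentration of pre-beta HDL generated, as mean ± SD.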

c[wL^MewSeQ^MesO] [compound 83]
cholesterol efflux, in words [1]: greatly diminished
plasma HDL remodeling, in words (human plasma HDL): greatly diminished

wNAwReQeR [compound 26]
HDL remodeling activity (pre-beta HDL formation), in words (human plasma HDLs): less active than peptide 21

wAOwReQeR [compound 24]
HDL remodeling activity (pre-beta HDL formation), in words (human plasma HDLs): less active than peptide 21

wWwReQeR [compound 25]
HDL remodeling activity (pre-beta HDL formation), in words (human plasma HDLs): less active than peptide 21

wMeLwReMeQeR [peptide 27]
HDL remodeling activity (pre-beta HDL formation), in words (human plasma HDLs): greatly diminished compared to 21

WlWrEqEr [compound 22]
HDL remodeling activity (pre-beta HDL formation), in words (human plasma HDLs): nearly identical

wHLwReQeR [compound 23]
HDL remodeling activity (pre-beta HDL formation), in words (human plasma HDLs): less active than peptide 21

wLwREQeR [compound 29]
HDL remodeling activity (pre-beta HDL formation), in words (human plasma HDLs): reduced

wLwReQeO [compound 18]
HDL remodeling activity (pre-beta HDL formation), in words (human plasma HDLs): essentially inactive

Ac-wLwSeQsO-NH2 [compound 82]
cholesterol efflux, in words [1]: failed to remodel plasma HDL or promote cholesterol efflux
plasma HDL remodeling, in words (human plasma HDL): failed to remodel plasma HDL

wLwErQrE [compound 30]
HDL remodeling activity (pre-beta HDL formation), in words (human plasma HDLs): dramatically reduced compared to 21
cholesterol efflux, in words [1]: dramatically reduced compared to that of 21

wLWReQeR [compound 28]
HDL remodeling activity (pre-beta HDL formation), in words (human plasma HDLs): reduced

pyLwKsKsK [compound 37]
HDL remodeling activity (pre-beta HDL formation), in words (human plasma HDLs): promoted HDL remodeling
